Test results reported in ChEMBL document CHEMBL4007465, “1,4-Substituted Triazoles as Nonsteroidal Anti-Androgens for Prostate Cancer Treatment” (J Med Chem, 2017).
pIC50: −log10 of the molar value. Calls of active or inactive are those of the source. The calls are words filed in the database; no cut-off is given here.

Legend:
[1] = biological target: T1, Androgen receptor (Homo sapiens) (UniProt P10275); experiment: Antagonist activity at androgen receptor in human LNCAP cells assessed as reduction in PSA mRNA expression at 10 uM after 24 hrs by RT-qPCR analysis relative to control; type: cell-based
T1 sequence (whole entry): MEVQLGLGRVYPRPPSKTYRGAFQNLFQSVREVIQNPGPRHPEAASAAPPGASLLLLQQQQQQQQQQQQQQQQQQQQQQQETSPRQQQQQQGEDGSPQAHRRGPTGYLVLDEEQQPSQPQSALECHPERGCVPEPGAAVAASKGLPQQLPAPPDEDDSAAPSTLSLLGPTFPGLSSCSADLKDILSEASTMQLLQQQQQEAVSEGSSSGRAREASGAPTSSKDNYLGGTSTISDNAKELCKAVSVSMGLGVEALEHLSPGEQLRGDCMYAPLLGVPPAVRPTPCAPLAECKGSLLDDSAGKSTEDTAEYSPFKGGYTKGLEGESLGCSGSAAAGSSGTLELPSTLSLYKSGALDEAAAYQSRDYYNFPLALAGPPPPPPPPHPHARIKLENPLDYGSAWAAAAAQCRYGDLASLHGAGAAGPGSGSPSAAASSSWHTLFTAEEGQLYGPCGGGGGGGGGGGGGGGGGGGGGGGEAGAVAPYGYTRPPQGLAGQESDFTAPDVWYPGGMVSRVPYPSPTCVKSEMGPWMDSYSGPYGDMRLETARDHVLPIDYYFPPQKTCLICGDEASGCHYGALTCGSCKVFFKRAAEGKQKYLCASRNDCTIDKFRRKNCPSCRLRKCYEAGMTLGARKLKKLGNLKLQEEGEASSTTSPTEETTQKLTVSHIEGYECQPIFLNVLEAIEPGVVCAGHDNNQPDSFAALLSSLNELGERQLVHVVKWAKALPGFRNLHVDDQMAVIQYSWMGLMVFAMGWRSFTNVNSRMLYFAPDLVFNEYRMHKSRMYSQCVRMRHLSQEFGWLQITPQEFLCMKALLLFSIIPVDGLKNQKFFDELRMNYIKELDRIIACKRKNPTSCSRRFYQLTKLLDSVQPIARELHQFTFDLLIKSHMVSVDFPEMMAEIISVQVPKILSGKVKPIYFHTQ
Summary of the method: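 LNCaP cells treated 24 h after seeding with 10 μM compound for 24 h at 37 °C. RNA extracted, cDNA made from equal RNA amounts, then SYBR Green RT-qPCR for PSA. Normalised to 18S rRNA, relative levels by comparative Ct method versus untreated cells. Run in triplicate.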

[2] = biological target: T1, Androgen receptor (Homo sapiens)
[3] = Antagonist activity at androgen receptor V7 mutant in human CW22Rv1 cells assessed as cell growth inhibition after 72 hrs by SRB assay; type: cell-based
Mus musculus [4] = experiment: Toxicity in nude CD1 mouse xenografted with human CW22Rv1 cells assessed as mortality at 50 mg/kg administered through oral gavage dosed qd for 5 days a week for 3 weeks; type: organism-based; conditions: in vivo
Summary of the method: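 Eight-week-old male CD-1 nude mice, 5 per group, given CW22Rv1 cells (5 × 10^6 in saline) sc in right flank on day 0. From day 1, oral gavage at 50 mg/kg (10 mL/kg) in DMSO/Cremophor/PBS (10/5/85), daily 5 days/week for 3 weeks. Vehicle controls. Toxicity scored as deaths per group, with body weight loss.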

[5] = Antitumor activity against human CW22Rv1 cells xenografted in nude CD1 mouse assessed as tumor volume inhibition at 50 mg/kg administered through oral gavage dosed qd for 5 days a week measured on day 7; type: functional
Summary of the method: (§1)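 Male CD-1 nude (nu/nu) mice, 8 weeks old, given 5 × 10^6 CW22Rv1 cells in saline s.c. in the right flank on day 0. Randomized, 5 per group. From day 1, before tumors were palpable, 50 mg/kg by oral gavage at 10 mL/kg in DMSO/Cremophor/PBS (10/5/85), qdx5/wx3w. Vehicle controls. Tumor volume by caliper as a × b²/2. TVI is the maximum value. Body weight loss monitored.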

Mus musculus [6] = experiment: Toxicity in nude CD1 mouse xenografted with human CW22Rv1 cells assessed as body weight loss at 50 mg/kg administered through oral gavage dosed qd for 5 days a week for 3 weeks; type: organism-based; conditions: in vivo; summary of the method: as §1
[7] = test system: Homo sapiens [UNDEFINED MUTATION]; experiment: Antagonist activity at androgen receptor V7 mutant in human CW22Rv1 cells assessed as cell death after 144 hrs by SRB assay; type: cell-based
Summary of the method: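 CW22Rv1 (RPMI 1640, 10% FBS, 1% glutamine) plated at 1700 cells/well; 24 h after seeding, drug exposure 0.02–20 μM for 144 h. Sulforhodamine B read at 490 nm. LC50 = concentration killing 50% of cells, i.e. OD treated below OD at time of drug addition (Monks formula). Octuplicate wells, three independent experiments, mean ± SD.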

Homo sapiens [8] = organism: Homo sapiens; experiment: Potency index, ratio of (R)-bicalutamide IC50 to compound IC50 for antagonist activity at AR V7 mutant in human CW22Rv1 cells assessed as cell growth inhibition; type: cell-based
Summary of the method: (§2)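 CW22Rv1 growth-inhibition assay: cells exposed 24 h after seeding to 0.5–100 μM for 72 h, then counted with a Coulter counter. IC50 is the concentration causing 50% growth inhibition, taken from dose–response curves. Run in triplicate, three independent experiments, mean ± SD. Ratios divide the reference IC50 by the compound IC50.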

[9] = biological target: T1, Androgen receptor (Homo sapiens); experiment: Antagonist activity at androgen receptor in human LNCAP cells assessed as cell death after 144 hrs by SRB assay; type: cell-based
Summary of the method: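 LNCaP cells in RPMI with 10% FBS and 1% glutamine, 5000 cells/well, exposed 24 h after seeding for 144 h to 0.02–20 μM. Read by SRB, OD 490 nm. LC50 is the concentration killing 50% of cells, i.e. treated OD below time-zero OD, per the Monks formula. Octuplicate wells, three independent experiments, mean ± SD.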

Homo sapiens [10] = organism: Homo sapiens; experiment: Potency index, ratio of enzalutamide IC50 to compound IC50 for antagonist activity at AR V7 mutant in human CW22Rv1 cells assessed as cell growth inhibition; type: cell-based; summary of the method: as §2
[11] = test system: Homo sapiens [UNDEFINED MUTATION]; experiment: Antagonist activity at androgen receptor V7 mutant in human CW22Rv1 cells assessed as cell growth inhibition after 144 hrs by SRB assay; type: cell-based
Summary of the method: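 SRB assay on CW22Rv1 cells grown in RPMI 1640 with 10% FBS and 1% glutamine. Cells plated at 1700/well and exposed 24 h after seeding for 144 h to 0.02–20 μM. OD read at 490 nm. GI50 is the concentration giving 50% growth inhibition by the Monks formula relative to time-zero and untreated OD. Octuplicate wells, three independent experiments, mean ± SD.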

SMILES	inhibition [1]	further results
N#Cc1ccc(-n2cc(COc3ccc([N+](=O)[O-])cc3C(F)(F)F)nn2)cc1C(F)(F)F	inactive	
N#Cc1ccc(-n2cc(COc3ccccc3)nn2)cc1C(F)(F)F	> 65%	
O=[N+]([O-])c1ccc(OCc2cn(-c3cccc(C(F)(F)F)c3)nn2)c(C(F)(F)F)c1	inactive	
N#Cc1ccc(-n2nnc(COc3ccc([N+](=O)[O-])cc3C(F)(F)F)c2I)cc1C(F)(F)F	inactive	
N#Cc1ccc(-n2cc(-c3cccc(C(F)(F)F)c3F)nn2)cc1C(F)(F)F	inactive	
N#Cc1ccc(NC(=O)Cn2cc(COc3ccc(F)cc3)nn2)cc1C(F)(F)F	inactive	
N#Cc1ccc(-n2cc(COc3cccc(C(F)(F)F)c3)nn2)cc1C(F)(F)F	inactive	
N#Cc1ccc(-n2cc(COc3ccc(F)cc3)nn2)cc1C(F)(F)F	> 65%	GI50 [2]: 19.2 µM
N#Cc1ccc(-n2cc(-c3cccc(F)c3F)nn2)cc1C(F)(F)F	38%	
N#Cc1ccc(OCc2cn(CC(=O)Nc3ccc(C#N)c(C(F)(F)F)c3)nn2)cc1	70%	GI50 [2]: 6.42 µM
N#Cc1ccc(-n2cc(CSc3ccc(F)cc3)nn2)cc1C(F)(F)F	> 65%	GI50 [2]: 16.8 µM
N#Cc1ccc(-n2cc(COc3ccc(C(F)(F)F)cc3)nn2)cc1C(F)(F)F	inactive	
N#Cc1ccc(OCc2cn(-c3ccc(C#N)c(C(F)(F)F)c3)nn2)cc1	> 65%	
CNC(=O)c1ccc(N2C(=S)N(c3ccc(C#N)c(C(F)(F)F)c3)C(=O)C2(C)C)cc1F [ENZALUTAMIDE]		pIC50 [3]: 4.45; Activity (Mus musculus [4]): Non-Toxic; %max [5]: 43%; Activity (Mus musculus [6]): 0%
N#Cc1ccc(-n2cc(COc3ccc([N+](=O)[O-])cc3)nn2)cc1C(F)(F)F	> 65%	
N#Cc1ccccc1OCc1cn(-c2ccc(C#N)c(C(F)(F)F)c2)nn1	> 65%	
N#Cc1ccc(-n2cc(-c3cccc(Cl)c3F)nn2)cc1C(F)(F)F	inactive	
N#Cc1ccc(-n2cc(COc3ccccc3[N+](=O)[O-])nn2)cc1C(F)(F)F	> 65%	
N#Cc1ccc(NC(=O)Cn2cc(CSc3ccc(F)cc3)nn2)cc1C(F)(F)F	inactive	
N#Cc1ccc(-n2cc(COc3cccc(C(F)(F)F)c3F)nn2)cc1C(F)(F)F	inactive	
CC(O)c1c(COc2ccc(C#N)cc2)nnn1-c1ccc(C#N)c(C(F)(F)F)c1 (stereo not given)	> 65%	
N#Cc1ccc(OCc2cn(CC(=O)Nc3ccc(Cl)c(C(F)(F)F)c3)nn2)cc1	inactive	LC50 [7]: 23.1 µM; Ratio IC50 (Homo sapiens [8]): 3.8; pIC50 [3]: 5.09; GI50 [9]: 15.7 µM; Ratio IC50 (Homo sapiens [10]): 4.4; Activity (Mus musculus [4]): Non-Toxic; GI50 [2]: 5.09 µM; %max [5]: 60%; Activity (Mus musculus [6]): 0%; GI50 [11]: 8.25 µM
C[C@](O)(CS(=O)(=O)c1ccc(F)cc1)C(=O)Nc1ccc(C#N)c(C(F)(F)F)c1 [(R)-BICALUTAMIDE]		pIC50 [3]: 4.50
N#Cc1ccc(-n2cc(COc3ccc(F)c(C(F)(F)F)c3)nn2)cc1C(F)(F)F	inactive	
